Source: PubChem
VIM-2 inhibitor: inhibitors of Pseudomonas aeruginosa VIM-2 metallo-beta-lactamase | inhibition, % at 5.6 µM | purified VIM-2, nitrocefin hydrolysis, epi-absorbance fluorescence | 290,000 tested, 0.89% active;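 active = inhibition above the mean of all tested compounds plus 3 SD, cutoff set per screening run, cut at about 7.5% in these data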;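 also: red hydrolysis product quenches plate fluorescence so inhibitors raise well fluorescence; 0% = enzyme with DMSO and 100% = DMSO without enzyme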
MEKK2mut PB1 HTS: signal of MEK5 binding to mutant human MEKK2 PB1 domain. 290,000 tested, 0.35% active. AID 1530. percent response, % at 10 µM. bead flow cytometry, Alexa488-MEK5 binding to MEKK2 mutant; in the data active = percent response above about 24%, passing the limit was not always enough
IMP-1 inh: blocks Pseudomonas aeruginosa IMP-1 metallo-beta-lactamase | purified IMP-1, nitrocefin hydrolysis, epi-absorbance fluorescence | inhibition, % at 5.6 µM | 290,000 tested, 0.45% active | AID 1556;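 active = inhibition above the mean plus 3 SD of all compounds in the same screening run, cut at about 4.5% in these data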;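 also: 0% = IMP-1 with DMSO and 100% = DMSO wells lacking enzyme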
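System: Purified IMP-1 | Read-out basis: Percent enzyme inhibition | Controls: IMP-1 with DMSO as 0%, enzyme-free DMSO as 100% | Replicates: One well per compound | Doses: 5.6 µM nominal single concentration | Detection: Epi-absorbance fluorescence, 480 nm excitation, 530 nm emission | Incubation: 25 °C, 15 min preincubation, 25 min reaction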
MEKK3 PB1 HTS: raises or lowers MEK5 binding to the human MEKK3 PB1 domain; Q99759; bead-based flow cytometry, Alexa488-MEK5 binding to MEKK3; actives lie on both sides; 0 = blocked by unlabeled MEK5, 100 = vehicle; binding response (% of control), % at 10 µM; 290,000 tested, 1.4% active; AID 1529;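 active = binding response more than 3 SD above or below the average of its plate-row segment, actives on both sides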;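 also: Alexa488 bead fluorescence after subtracting the streptavidin-only scavenger bead signal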
Target sequence (Q99759 whole entry, looked up, the tested form may be a part): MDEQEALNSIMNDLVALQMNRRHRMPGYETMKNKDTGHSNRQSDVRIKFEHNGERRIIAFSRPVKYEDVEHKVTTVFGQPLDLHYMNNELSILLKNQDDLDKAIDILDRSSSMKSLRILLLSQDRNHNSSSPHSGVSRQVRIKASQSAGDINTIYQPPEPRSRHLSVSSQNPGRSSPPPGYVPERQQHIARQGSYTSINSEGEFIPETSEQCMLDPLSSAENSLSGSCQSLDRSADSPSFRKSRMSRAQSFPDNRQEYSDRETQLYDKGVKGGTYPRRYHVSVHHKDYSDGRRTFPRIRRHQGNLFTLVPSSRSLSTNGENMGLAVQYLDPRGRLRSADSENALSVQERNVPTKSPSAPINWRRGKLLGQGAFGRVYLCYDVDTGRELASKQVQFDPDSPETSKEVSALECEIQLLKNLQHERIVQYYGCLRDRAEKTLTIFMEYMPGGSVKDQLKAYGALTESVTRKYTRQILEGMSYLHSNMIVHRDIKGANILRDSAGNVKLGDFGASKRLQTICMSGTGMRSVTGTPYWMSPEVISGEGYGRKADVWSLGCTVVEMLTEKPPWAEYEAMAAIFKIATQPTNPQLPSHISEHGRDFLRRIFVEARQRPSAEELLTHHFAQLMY
MEKK2 WT-MEK5: raises or lowers MEK5 binding to wildtype human MEKK2 PB1 domain; 290,000 tested, 1.1% active; Q9Y2U5; binding response (% of control), % at 10 µM; AID 1531; bead flow cytometry, Alexa488-MEK5 binding to MEKK2 WT; actives lie on both sides; in the data active = binding response below about 67% or above about 130%
MEKK2wt confirm: raises or lowers MEK5 binding to wildtype human MEKK2, retest; shares compounds with MEKK3 PB1 HTS; bead flow cytometry, Alexa488-MEK5 binding to MEKK2 WT; actives lie on both sides; binding response (% of control), % at 10 µM; 5,900 tested, 2.4% active; AID 1892; in the data active = binding response below about 16% or above about 210%; inactive = in between
MEKK2mut confirm: signal of MEK5 binding to mutant human MEKK2, retest; shares compounds with MEKK3 PB1 HTS; bead flow cytometry, Alexa488-MEK5 binding to MEKK2 mutant; percent response, % at 10 µM; 5,900 tested, 2% active; AID 1893; in the data active = percent response mostly above about 71%, no sharp cut-off; inactive = mostly below about 38%;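 also: higher means compound restores mutant binding toward wildtype level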
MEKK3 confirm: MEKK3-MEK5 PB1 inhibition, single concentration confirmation | shares compounds with MEKK3 PB1 HTS | bead flow cytometry, Alexa488-MEK5 binding to MEKK3; hits give low values | binding response (% of control), % at 10 µM | 5,900 tested, 1.8% active | AID 1894;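 active = binding response below 72% of control, or above a set upper limit, though filed actives all read lower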;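 also: 100% = DMSO only wells and 0% = binding blocked by excess unlabeled MEK5; lower values mean stronger disruption of MEK5 binding to MEKK3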
* = called active by the depositor; . = no result shown; + = active, no number; [ ] = another dose, or the depositor's remark. This is a sample that favours compounds with a hit; in the whole collection about 3.4% have one here.

SMILES	VIM-2 inhibitor	MEKK2mut PB1 HTS	IMP-1 inh	MEKK3 PB1 HTS	MEKK2 WT-MEK5	MEKK2wt confirm	MEKK2mut confirm	MEKK3 confirm
Cc1ccc(S(=O)(=O)N(CC(=O)N2CCOCC2)C2CCCCC2)cc1	1.7	-8.0	-2.2	91.0	86.0	.	.	.
COCCNC(=S)N(CCc1c(C)[nH]c2ccc(Cl)cc12)Cc1cccnc1	0.2	24.0*	0.4	107.0	124.0	115.0	1.0	100.0
CCCNCC1C(Oc2ccc(Cl)cc2Cl)C(=O)N1c1cccc(C)c1C (configuration not stated)	-3.0	4.0	-0.9	136.0*	135.0	128.0	12.0	98.0
CS(=O)(=O)N(CC(=O)NCc1ccc2c(c1)OCO2)C1CCCCC1	-2.3	1.0	-1.5	136.0*	117.0	105.0	1.0	106.0
COc1ccc(-n2c(=S)[nH]c3cc(C(=O)Nc4ccccc4OC)ccc3c2=O)cc1	-5.0	-1.0	-3.5	132.0*	103.0	98.0	-1.0	97.0
COc1cccc2c(=O)c(C/C=C(/C)Cl)c(C)[nH]c12	-0.4	-8.0	-3.4	79.0*[inhibitor]	88.0	104.0	5.0	102.0
COc1ccc(C(=O)N/N=C/c2ccc(OC(=O)c3ccccc3)cc2)cc1	-2.3	1.0	-3.2	99.0	96.0	.	.	.
Cc1cnc(C(=O)Nc2nccs2)cn1	0.0	-19.0	-0.2	2.0*[inhibitor]	2.0*[inhibitor]	108.0	6.0	111.0
COc1ccc(CN2CC(C(=O)NCCCN3CCCCC3)CC2=O)cc1 (configuration not stated)	-3.1	2.0	-5.1	104.0	103.0	.	.	.
COc1ccc(CNC(=O)/C(C#N)=C2\N=C(NC(=O)c3cccs3)c3ccccc32)cc1	-1.7	0.0	-3.0	74.0*[inhibitor]	93.0	100.0	3.0	108.0
CSC1=C(C#N)C(=O)NC(c2ccccc2O)S1 (configuration not stated)	2.6	-25.0	-1.3	90.0	91.0	.	.	.
COc1ccc(NC(=O)c2cc3sccc3n2Cc2ccc(F)cc2)cc1OC	-3.1	-1.0	-2.3	103.0	101.0	.	.	.
CCCCN(CC)CCCNC(=O)c1cn(C)c(=O)c2c1c1ccccc1n2C	4.6	7.0	-1.6	105.0	112.0	.	.	.
Cc1ccc(S(=O)(=O)NC(=O)N(C)C2CCCCC2)cc1	-1.7	28.0	-0.3	130.0*	130.0	84.0	-4.0	100.0
CCCCCCCCCCCCCCCC[n+]1ccc(C(N)=O)cc1	-4.6	1.0	-4.8	106.0	139.0*	157.0	31.0	104.0
Cc1c(OC(C)C(=O)O)ccc2c3c(c(=O)oc12)CCCC3 (configuration not stated)	-2.0	5.0	-0.1	101.0	102.0	.	.	.
O=c1[nH]ncc(NCc2ccc(Cl)cc2)c1Cl	-2.3	0.0	-2.1	132.0*	107.0	99.0	-4.0	101.0
O=C(O)Cc1sc(-c2ccc(Cl)cc2)nc1-c1ccccc1	-0.8	4.0	-1.7	123.0*	116.0	98.0	7.0	104.0
CCN(CC)CCNC(=S)Nc1ccc2nc(N3CCN(CC)CC3)cc(C)c2c1	3.0	13.0	-2.6	103.0	124.0	.	.	.
COC(=O)c1c(NC(=O)CSc2nc(-c3ccco3)cc(C(F)(F)F)n2)sc2c1CCCC2	-4.5	-22.0	-1.4	0.0*[inhibitor]	-8.0*[inhibitor]	108.0	12.0	109.0
CCCN(Cc1cc2cc(C)ccc2[nH]c1=O)S(C)(=O)=O	-2.2	5.0	-0.6	128.0*	120.0	101.0	3.0	103.0
CCOC(=O)Cc1nc(-c2ccccc2)n[nH]1	-2.7	-3.0	-3.0	91.0	1.0*[inhibitor]	95.0	-6.0	93.0
CCCCC1=CC2=C(c3ccco3)C(=O)C(C)(OC(=O)c3ccc(OC)cc3)C(=O)C2=CN1Cc1ccc2c(c1)OCO2 (configuration not stated)	.	1.0	.	120.0	138.0*	83.0	-9.0	87.0
